Series [1] deals with T1, Myeloblastin (Homo sapiens) (UniProt P24158).
T1 sequence (whole entry): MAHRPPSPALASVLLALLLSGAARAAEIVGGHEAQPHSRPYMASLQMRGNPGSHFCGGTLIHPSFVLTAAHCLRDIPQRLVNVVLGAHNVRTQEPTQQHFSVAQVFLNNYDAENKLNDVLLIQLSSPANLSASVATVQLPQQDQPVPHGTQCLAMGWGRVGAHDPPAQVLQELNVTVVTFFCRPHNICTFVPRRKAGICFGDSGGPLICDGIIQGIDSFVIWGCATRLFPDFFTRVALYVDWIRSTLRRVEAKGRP
Put plainly: Inhibition of human proteinase 3. The gist of the method: (§1)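 Proteinase 3 stock (325 nM in 0.05 M acetate pH 6, 150 mM NaCl) mixed at 25 °C with inhibitor in DMSO and MeOSuc-Ala-Ala-Pro-Val-p-nitroanilide (stock 50 mM in DMSO) in 0.1 M HEPES pH 7.2. A410 followed for 20 000 s. Progress curves fitted to slow-binding equations. Uninhibited controls ran linearly.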

Series [2] can be described thus: Chemical stability in phosphate buffer assessed as half life at pH 7.4. The format is physicochemical.
Series [3] in a line: Stability in human plasma assessed as half life at pH 7.4.
Series [4] deals with T2, Cathepsin G (Homo sapiens) (UniProt P08311).
T2 sequence (whole entry): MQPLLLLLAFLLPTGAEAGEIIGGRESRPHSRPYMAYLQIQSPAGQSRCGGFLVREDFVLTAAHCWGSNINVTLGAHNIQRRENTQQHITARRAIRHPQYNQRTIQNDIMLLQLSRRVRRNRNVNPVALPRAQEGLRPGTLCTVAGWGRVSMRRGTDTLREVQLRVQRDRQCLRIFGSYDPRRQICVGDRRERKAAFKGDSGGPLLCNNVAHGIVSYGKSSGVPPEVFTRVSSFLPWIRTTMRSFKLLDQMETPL
In words: Inhibition of human cathepsin G at 60 uM. The gist of the method: (§2)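 Cathepsin G stock (680 nM in 0.05 M acetate, pH 5.5) mixed at 25 °C with inhibitor in DMSO and Suc-Ala-Ala-Pro-Phe-p-nitroanilide (stock 42.5 mM in DMSO) in 0.1 M HEPES pH 7.5. A410 recorded continuously for 20 min. Progress curves fitted with slow-binding kinetics. Uninhibited controls ran linearly. Highest concentration tested 60 μM.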

For a further series, the target named is T3, Papain (Carica papaya) (UniProt P00784).
T3 sequence (whole entry): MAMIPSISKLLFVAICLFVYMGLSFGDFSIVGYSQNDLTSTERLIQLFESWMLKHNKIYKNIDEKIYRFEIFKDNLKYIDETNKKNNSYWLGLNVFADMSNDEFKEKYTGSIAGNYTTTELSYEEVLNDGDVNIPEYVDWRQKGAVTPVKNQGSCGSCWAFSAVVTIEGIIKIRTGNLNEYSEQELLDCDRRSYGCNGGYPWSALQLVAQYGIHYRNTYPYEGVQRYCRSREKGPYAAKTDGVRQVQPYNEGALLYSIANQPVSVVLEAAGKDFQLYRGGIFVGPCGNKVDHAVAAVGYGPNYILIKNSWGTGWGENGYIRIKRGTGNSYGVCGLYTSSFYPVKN
In words: Inhibition of papaya papain at 60 uM. The gist of the method:
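Incubation method. Activated papain was held with inhibitor at 25 °C in 50 mM potassium phosphate pH 7.0 with 2.5 mM EDTA. At intervals, aliquots were assayed with BAPA substrate (stock 10 mM in DMSO) in the same buffer, reading A410 for 4 min. Inhibitor-free controls were run in parallel.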

The target of series [5] is T2, Cathepsin G (Homo sapiens). In words: Inhibition of human cathepsin G. The gist of the method: as §2
The target of series [6] is T1, Myeloblastin (Homo sapiens). In words: Inhibition of human proteinase 3 at 10 uM. The gist of the method: as §1
For series [7] the target is unchanged. Put plainly: Inhibition of human proteinase 3 at 60 uM. The gist of the method:
as §1

SMILES strings stand for the structures. Active and inactive are the calls of the source. The calls are words filed in the database; no cut-off is given here.

Turning to `CCC1(CC)C(=O)N(c2ccc(OC)cc2)C1=O`, the Activity entry in series [1] (TDE = time-dependent effect) is “tde”.

Turning to `CCC1(CC)C(=O)N(c2ccc(Cl)cc2)C1=O`, in series [1] (TDE = time-dependent effect), the Activity result was “tde”.

As to `CCC1(CC)C(=O)N(Cc2ccccc2)C1=O`, the Activity result in series [1] (TDE = time-dependent effect) is “tde”.

Regarding `CCC1(CC)C(=O)N(c2ccc(CSc3nc4ccccc4s3)cc2)C1=O`, the figures for the half-life in series [2] and in series [3] were 10 h and 0.4 h, respectively. The Activity entry in series [1] (TDE = time-dependent effect) was “tde”.

On to `CCC1(CC)C(=O)N(c2ccccc2CSc2nccn2C)C1=O`, for which, in series [1] (TDE = time-dependent effect), the Activity entry was “tde”.

Regarding `CCC1(CC)C(=O)N(c2ccccc2CSc2nc3ccccc3o2)C1=O`, the Activity in series [1] stood at 361 M⁻¹ s⁻¹. The outcome (in series [4]; at Papain (Carica papaya)) was inactive.

For the compound `CC1(C)C(=O)N(Cc2ccccc2)C1=O`, in series [1] (TDE = time-dependent effect), the Activity entry is “tde”.

`CCC1(CC)C(=O)N(c2ccccc2)C1=O`: in series [1] (TDE = time-dependent effect), the Activity result is “tde”.

With `CCC1(CC)C(=O)N(c2ccccc2CSc2nnc(-c3ccccc3)o2)C1=O`, the Activity entry in series [1] (TDE = time-dependent effect) was “tde”.

As to `CCC1(CC)C(=O)N(c2cccnc2)C1=O`, in series [1] (TDE = time-dependent effect), the Activity result is “tde”.

For `CC1(C)C(=O)N(c2ccc(Cl)cc2)C1=O`, the Activity entry in series [1] (TDE = time-dependent effect) is “tde”.

In turn, `CCC1(Cc2ccccc2)C(=O)N(c2ccccc2)C1=O` had an Activity in series [1] of 20.2 M⁻¹ s⁻¹. For the same compound, the result (in series [4]; on Papain (Carica papaya)) was inactive.

Turning to `CCC1(CC)C(=O)N(c2ccc(C)cc2)C1=O`, in series [1] (TDE = time-dependent effect), the Activity result was “tde”.

In the case of `CCC1(CC)C(=O)N(c2ccccc2C)C1=O`, the Activity result in series [1] (TDE = time-dependent effect) was “tde”.

With `CCC1(CC)C(=O)N(c2ccc(C)nc2)C1=O`, in series [1] (TDE = time-dependent effect), the Activity entry is “tde”.

Consider `CCCCC1(CC)C(=O)N(c2ccccc2)C1=O`, for which, at Papain (Carica papaya), the result was inactive. In series [5], the Activity came to 47.3 M⁻¹ s⁻¹.

In the case of `CCC1(CC)C(=O)N(c2ccccc2CSc2nc3ccccc3s2)C1=O`, the half-life – broadly, the time in which the quantity being followed falls by half – in series [2] is 37 h; in series [3], 1.6 h. The Activity result in series [1] (TDE = time-dependent effect) is “tde”.

`CCC1(CC)C(=O)N(c2ccc(C#N)cc2)C1=O`: the inhibition (commonly the percentage by which the read-out fell short of the control) in series [6] was determined as 16%. Besides, the outcome at Papain (Carica papaya) was inactive. The compound also yielded an Activity in series [5] of 36.5 M⁻¹ s⁻¹.

On to `CC1(Cc2ccccc2)C(=O)N(c2ccccc2)C1=O`, for which the inhibition in series [7] was 22%. For the same compound, the result (in series [4]; on Papain (Carica papaya)) was inactive.

`CCC1(CC)C(=O)N(c2ccc(CSc3nc4ccccc4o3)cc2)C1=O` gave an Activity in series [1] of 29.6 M⁻¹ s⁻¹. Also, the result (in series [4]; on Papain (Carica papaya)) was inactive.

As for `CC1(C)C(=O)N(c2ccccc2)C1=O`, the Activity result in series [1] (TDE = time-dependent effect) was “tde”.

Turning to `CCC1(CC)C(=O)N(c2ccc(CSc3nnc(-c4ccccc4)o3)cc2)C1=O`, the Activity result in series [1] (TDE = time-dependent effect) is “tde”.

`CCC1(CC)C(=O)N(c2ccc(CSc3nc4cc(C(=O)O)ccc4o3)cc2)C1=O`: the Activity in series [1] amounted to 689 M⁻¹ s⁻¹. The result (in series [4]; at Papain (Carica papaya)) was inactive.

`CCOC(=O)CN1C(=O)C(CC)(CC)C1=O`: the Activity entry in series [1] (TDE = time-dependent effect) was “tde”.

Consider `CCC1(CC(C)C)C(=O)N(c2ccccc2)C1=O`, for which the Activity entry in series [1] (TDE = time-dependent effect) was “tde”.

As for `CCC1(CC)C(=O)N(c2cccc3ccccc23)C1=O`, the result on Papain (Carica papaya) was inactive. The compound also registered an Activity in series [5] of 35.6 M⁻¹ s⁻¹.

The compound `CCC1(CC)C(=O)N(c2ccc(CSc3ccccc3)cc2)C1=O` had an Activity in series [1] of 122 M⁻¹ s⁻¹. For the same compound, the result on Papain (Carica papaya) was inactive.

With `CCC1(CC)C(=O)N(c2ccc(CSc3nc4ccccc4s3)nc2)C1=O`, the half-life in series [2] was 13 h; in series [3] it was 0.2 h. Further, in series [1], the Activity is 4080 M⁻¹ s⁻¹. Further, the outcome (in series [4]; at Papain (Carica papaya)) was inactive.

Source of the values: ChEMBL document CHEMBL1156756, “4-Oxo-beta-lactams (azetidine-2,4-diones) are potent and selective inhibitors of human leukocyte elastase” (J Med Chem, 2010).
